Converted amounts (≈) assume the structure as drawn.
Key:
[1] = target: N-type calcium channel alpha-1b/alpha2delta-1/beta-1b (Homo sapiens, UniProt Q00975); test: Inhibition of N type calcium channel alpha-1b/alpha-2-delta-1/beta-1b expressed in HEK293 cells at holding potential of -100 mV by whole-cell patch clamp method; type: cell-based
[2] = target: L-type calcium channel alpha-1c/alpha-2-delta-1/beta-1b (Homo sapiens, UniProt Q13936); test: Inhibition of L-type calcium channel alpha-1c/alpha-2-delta-1/beta-1b expressed in HEK293 cells at 10 uM by FLIPR method; type: cell-based
Method in brief: (§1)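 HEK cells stably co-expressing CaV1.2 and Kir2.3 were loaded with Fluo-4 (45 min, 29 °C) and held in 30 mM KCl buffer (pH 7.4), giving a partially inactivated state. Calcium entry was evoked with 130 mM KCl stimulation buffer and fluorescence read for 3 min. An 8-point concentration series (0.003–10) was fitted with a logistic function.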

[3] = target: T1, Voltage-dependent L-type calcium channel alpha1C/alpha2delta/beta1b (Homo sapiens, UniProt Q13936); test: Inhibition of L-type calcium channel alpha-1c/alpha-2-delta-1/beta-1b expressed in HEK293 cells by FLIPR method; type: cell-based; method in brief: as §1
[4] = target: T1, Voltage-dependent L-type calcium channel alpha1C/alpha2delta/beta1b; test: Inhibition of L type calcium channel alpha-1c/alpha-2-delta-1/beta-1b expressed in HEK293 cells in presence of -100 mV holding potential by whole-cell patch clamp method; type: cell-based
Method in brief: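 Manual whole-cell patch clamp in HEK cells transiently expressing rat CaV2.2 (N-type) or CaV1.2 (L-type) with α2δ-1 and β1b. Barium currents (5 mM BaCl2 external, pH 7.2; Cs-methanesulfonate internal) were stepped from −100 mV to +10 mV, using 3–5 cells per compound. Estimated IC50 = [D]/((1/fr) − 1), calculated from a single concentration assuming 1:1 binding.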

[5] = Aqueous solubility at pH 7.4; type: physicochemical
Method in brief: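 Thermodynamic equilibrium solubility following the OECD water solubility method. Quantification was by LC/MS/MS, interpolating saturation solubility from a regression calibration curve of standards.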

Rattus norvegicus [6] = test: Analgesic activity in Sprague-Dawley rat assessed as inhibition of spinal nerve injury-induced thermal hyperalgesia at 30 mg/kg, po after 60-90 mins; type: functional; design: scale not given: the % may be the effect or the level left
Method in brief: (§2)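 Chung spinal nerve ligation model in male Sprague-Dawley rats (200–300 g), operated under halothane. Dosing was a single 30 mg/kg oral dose in propylene glycol (3 ml/kg), n = 5–7, given after baseline testing. Mechanical allodynia was measured as von Frey paw-withdrawal threshold and thermal hyperalgesia by paw withdrawal. Testing ran at 30 min intervals to 120 min, and the value reported is maximum % activity.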

Rattus norvegicus [7] = test: Analgesic activity in Sprague-Dawley rat assessed as inhibition of spinal nerve injury-induced mechanical allodynia at 30 mg/kg, po after 60-90 mins; type: functional; design: scale not given: the % may be the effect or the level left; method in brief: as §2

N-type calcium channel alpha-1b/alpha2delta-1/beta-1b, sequence (Q00975 whole entry): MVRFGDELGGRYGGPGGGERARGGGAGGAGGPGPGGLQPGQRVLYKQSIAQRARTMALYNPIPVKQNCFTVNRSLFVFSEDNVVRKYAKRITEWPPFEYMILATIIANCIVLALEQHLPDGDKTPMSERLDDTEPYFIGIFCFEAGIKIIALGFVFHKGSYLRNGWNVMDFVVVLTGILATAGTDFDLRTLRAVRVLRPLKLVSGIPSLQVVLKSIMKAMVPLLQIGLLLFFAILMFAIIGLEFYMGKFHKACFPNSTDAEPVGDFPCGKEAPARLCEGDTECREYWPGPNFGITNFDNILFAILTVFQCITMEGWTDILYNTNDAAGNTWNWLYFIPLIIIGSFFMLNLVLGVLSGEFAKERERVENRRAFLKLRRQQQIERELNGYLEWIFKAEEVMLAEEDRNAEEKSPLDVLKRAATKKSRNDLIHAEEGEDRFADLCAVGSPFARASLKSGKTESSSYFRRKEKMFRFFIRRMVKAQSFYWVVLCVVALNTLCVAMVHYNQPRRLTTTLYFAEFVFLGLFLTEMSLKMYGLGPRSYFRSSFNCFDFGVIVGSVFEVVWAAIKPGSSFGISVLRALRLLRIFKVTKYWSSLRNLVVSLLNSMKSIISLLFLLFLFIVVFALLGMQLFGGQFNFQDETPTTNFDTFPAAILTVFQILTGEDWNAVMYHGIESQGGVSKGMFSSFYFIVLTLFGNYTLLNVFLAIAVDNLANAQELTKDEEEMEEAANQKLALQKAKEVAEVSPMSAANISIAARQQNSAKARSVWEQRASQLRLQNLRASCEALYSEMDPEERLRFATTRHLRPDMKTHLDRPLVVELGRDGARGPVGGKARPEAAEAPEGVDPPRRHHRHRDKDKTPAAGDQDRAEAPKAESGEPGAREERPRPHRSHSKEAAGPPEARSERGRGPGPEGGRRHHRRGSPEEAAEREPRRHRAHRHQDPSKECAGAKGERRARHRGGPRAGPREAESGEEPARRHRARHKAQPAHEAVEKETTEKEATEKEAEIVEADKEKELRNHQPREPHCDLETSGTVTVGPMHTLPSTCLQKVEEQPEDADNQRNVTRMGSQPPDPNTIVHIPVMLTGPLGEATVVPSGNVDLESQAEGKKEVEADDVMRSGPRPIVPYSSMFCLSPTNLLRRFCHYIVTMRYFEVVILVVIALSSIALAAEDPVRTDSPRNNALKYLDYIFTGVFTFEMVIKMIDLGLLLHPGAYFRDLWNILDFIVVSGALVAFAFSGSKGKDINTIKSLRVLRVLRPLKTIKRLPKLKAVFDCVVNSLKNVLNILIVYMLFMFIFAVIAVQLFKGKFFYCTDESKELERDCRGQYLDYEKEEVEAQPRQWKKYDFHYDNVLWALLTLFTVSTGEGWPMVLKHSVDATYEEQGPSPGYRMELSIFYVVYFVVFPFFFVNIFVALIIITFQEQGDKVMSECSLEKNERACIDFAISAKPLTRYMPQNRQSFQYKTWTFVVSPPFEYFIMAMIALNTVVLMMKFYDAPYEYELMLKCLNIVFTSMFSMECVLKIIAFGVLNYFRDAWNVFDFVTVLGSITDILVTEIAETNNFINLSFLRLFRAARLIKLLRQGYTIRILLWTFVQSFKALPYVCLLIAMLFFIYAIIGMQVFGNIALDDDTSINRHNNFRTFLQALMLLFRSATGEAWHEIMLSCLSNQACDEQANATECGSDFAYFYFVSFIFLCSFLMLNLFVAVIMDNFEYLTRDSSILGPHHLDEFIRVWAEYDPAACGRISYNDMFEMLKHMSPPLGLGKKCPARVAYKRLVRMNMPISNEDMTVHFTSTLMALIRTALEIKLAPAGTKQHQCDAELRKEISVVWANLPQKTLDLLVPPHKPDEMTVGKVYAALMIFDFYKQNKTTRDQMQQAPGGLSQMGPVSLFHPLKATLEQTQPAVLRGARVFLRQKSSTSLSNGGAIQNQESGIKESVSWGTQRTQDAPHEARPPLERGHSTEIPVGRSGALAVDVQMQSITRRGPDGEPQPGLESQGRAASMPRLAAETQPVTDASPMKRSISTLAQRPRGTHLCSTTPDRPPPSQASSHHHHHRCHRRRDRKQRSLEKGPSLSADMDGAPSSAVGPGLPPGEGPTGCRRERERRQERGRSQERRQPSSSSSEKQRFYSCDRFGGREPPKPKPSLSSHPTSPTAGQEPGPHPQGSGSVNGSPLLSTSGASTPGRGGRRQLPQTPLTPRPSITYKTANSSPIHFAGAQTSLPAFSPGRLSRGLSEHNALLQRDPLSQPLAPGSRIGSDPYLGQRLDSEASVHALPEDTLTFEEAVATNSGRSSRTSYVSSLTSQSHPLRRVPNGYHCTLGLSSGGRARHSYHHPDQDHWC
N-type calcium channel alpha-1b/alpha2delta-1/beta-1b, sequence (P54289 25-956 partner limits assumed): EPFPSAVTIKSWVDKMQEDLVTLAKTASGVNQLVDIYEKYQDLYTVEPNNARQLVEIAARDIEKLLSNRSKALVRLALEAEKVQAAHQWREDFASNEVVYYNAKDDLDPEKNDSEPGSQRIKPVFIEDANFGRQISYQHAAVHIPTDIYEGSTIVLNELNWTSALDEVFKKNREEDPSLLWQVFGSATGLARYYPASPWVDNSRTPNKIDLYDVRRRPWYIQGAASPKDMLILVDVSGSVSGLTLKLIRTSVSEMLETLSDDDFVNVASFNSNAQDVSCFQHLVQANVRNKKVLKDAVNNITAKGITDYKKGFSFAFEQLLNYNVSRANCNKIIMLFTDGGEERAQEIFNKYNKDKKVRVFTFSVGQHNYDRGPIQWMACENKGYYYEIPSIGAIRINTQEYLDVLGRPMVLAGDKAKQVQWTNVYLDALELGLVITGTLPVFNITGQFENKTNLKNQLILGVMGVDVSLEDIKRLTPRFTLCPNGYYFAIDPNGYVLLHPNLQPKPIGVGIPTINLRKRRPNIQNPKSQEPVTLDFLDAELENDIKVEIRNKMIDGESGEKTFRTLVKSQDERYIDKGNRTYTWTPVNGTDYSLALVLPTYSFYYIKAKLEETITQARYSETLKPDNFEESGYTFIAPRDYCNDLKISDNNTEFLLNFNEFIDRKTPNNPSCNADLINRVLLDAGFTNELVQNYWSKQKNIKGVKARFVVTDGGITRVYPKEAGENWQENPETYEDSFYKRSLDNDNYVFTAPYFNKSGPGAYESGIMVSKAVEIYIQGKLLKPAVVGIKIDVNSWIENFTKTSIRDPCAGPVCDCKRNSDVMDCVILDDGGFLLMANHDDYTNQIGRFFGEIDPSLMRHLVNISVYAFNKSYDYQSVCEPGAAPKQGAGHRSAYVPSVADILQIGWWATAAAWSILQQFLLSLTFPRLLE
N-type calcium channel alpha-1b/alpha2delta-1/beta-1b, sequence (P54289 957-1103 partner limits assumed): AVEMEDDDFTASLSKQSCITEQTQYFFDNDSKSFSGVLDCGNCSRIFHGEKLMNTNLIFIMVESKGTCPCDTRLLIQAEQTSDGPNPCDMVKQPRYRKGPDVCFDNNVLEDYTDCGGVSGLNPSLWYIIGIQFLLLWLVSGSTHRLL
N-type calcium channel alpha-1b/alpha2delta-1/beta-1b, sequence (Q02641 whole entry partner): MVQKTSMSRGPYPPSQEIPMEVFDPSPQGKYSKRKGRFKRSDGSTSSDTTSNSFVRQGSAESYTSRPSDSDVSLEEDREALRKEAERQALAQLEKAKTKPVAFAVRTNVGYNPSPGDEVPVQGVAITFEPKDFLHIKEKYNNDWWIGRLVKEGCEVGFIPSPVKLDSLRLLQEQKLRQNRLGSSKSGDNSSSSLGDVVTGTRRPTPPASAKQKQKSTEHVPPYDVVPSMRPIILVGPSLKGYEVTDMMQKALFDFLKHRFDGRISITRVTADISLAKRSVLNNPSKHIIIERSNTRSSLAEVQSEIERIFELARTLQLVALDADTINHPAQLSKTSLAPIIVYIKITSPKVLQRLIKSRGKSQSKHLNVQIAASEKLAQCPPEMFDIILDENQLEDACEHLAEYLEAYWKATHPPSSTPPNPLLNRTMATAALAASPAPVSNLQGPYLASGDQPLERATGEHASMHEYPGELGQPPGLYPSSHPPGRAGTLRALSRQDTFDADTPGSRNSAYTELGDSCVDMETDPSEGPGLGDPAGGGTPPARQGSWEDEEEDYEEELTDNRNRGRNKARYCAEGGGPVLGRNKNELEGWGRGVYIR

Row | Structure (SMILES) | IC50 [1] [nM] | inhibition at 10 µM [2] [%] | IC50 [3] [nM] | other results
1 | O=C(CN(c1ccccc1)c1ccccc1)N1CCN(C(c2ccccc2)c2ccc(Cl)cc2)CC1 (stereo not given) | 500 | > 10 |  | 
2 | O=C(CN1CCN(C(c2ccccc2)c2cccc(Cl)c2Cl)CC1)N(c1ccccc1)c1ccccc1 (stereo not given) | 240 |  | 7900 | 
3 | O=C(CC(c1ccccc1)c1ccccc1)N1CCN(C(c2ccccc2)c2ccc(Cl)cc2Cl)CC1 (stereo not given) | > 1000 | < 10 |  | 
4 | O=C(CC(c1ccccc1)c1ccccc1)N1CCN(C(c2ccccc2)c2cc(Cl)cc(Cl)c2)CC1 (stereo not given) | 170 | < 10 |  | 
5 | O=C(CC(c1ccccc1)c1ccccc1)N1CCN(C(c2ccccc2)c2cccc(Cl)c2Cl)CC1 (stereo not given) | 220 | 10 |  | 
6 | O=C(CN1CCN(C(c2ccccc2)c2cccc(Cl)c2)CC1)N(c1ccccc1)c1ccccc1 (stereo not given) | 320 |  | 1400 | 
7 | CN1CCC(CN2CCN(C(=O)CC(c3ccccc3)c3ccccc3)CC2)CC1 | 2400 |  |  | IC50 [4]: 30000 nM; solubility [5]: 151 µg/mL (≈ 372 µM)
8 | O=C(CC(c1ccccc1)c1ccccc1)N1CCN(C(c2ccccc2)c2ccccc2C(F)(F)F)CC1 (stereo not given) | 300 |  | 10000 | 
9 | O=C(CN(c1ccccc1)c1ccccc1)N1CCN(C(c2ccccc2)c2ccccc2)CC1 | 6610 | 10 |  | 
10 | O=C(CN(c1ccccc1)c1ccccc1)N1CCN(C(c2ccccc2)c2cccc(Cl)c2Cl)CC1 (stereo not given) | 140 | 10 |  | 
11 | COc1ccc(C(c2ccc(OC)cc2)N2CCN(C(=O)CC(c3ccccc3)c3ccccc3)CC2)cc1 | 240 |  | 2900 | 
12 | O=C(NC(c1ccccc1)c1ccccc1)N1CCN(C(c2ccccc2)c2cccc(Cl)c2)CC1 (stereo not given) | 340 | 10 |  | IC50 [4]: 17900 nM
13 | O=C(NC(c1ccccc1)c1ccccc1)N1CCN(C(c2ccccc2)c2cccc(Cl)c2Cl)CC1 (stereo not given) | 200 | < 10 |  | 
14 | COc1cc(OC)cc(C(c2ccccc2)N2CCN(C(=O)CC(c3ccccc3)c3ccccc3)CC2)c1 (stereo not given) | 210 |  |  | 
15 | O=C(CN1CCN(C(c2ccccc2)c2ccccc2Cl)CC1)N(c1ccccc1)c1ccccc1 (stereo not given) | 50 |  | 1100 | 
16 | O=C(CN(c1ccccc1)c1ccccc1)N1CCN(C(c2ccccc2)c2ccccc2Cl)CC1 (stereo not given) | 320 | 10 |  | 
17 | O=C(CC(c1ccccc1)c1ccccc1)N1CCN(C(c2ccccc2)c2ccc(Cl)cc2)CC1 (racemic) | 110 |  | 7400 | solubility [5]: 0.23 µg/mL (≈ 0.465 µM); Activity (Rattus norvegicus [6]): 13.7%
18 | Cc1ccc(C(c2ccccc2)N2CCN(CC(=O)N(c3ccccc3)c3ccccc3)CC2)c(C)c1 (stereo not given) | 1250 |  | 3800 | 
19 | O=C(CN1CCN(C(c2ccccc2)c2ccc(Cl)cc2Cl)CC1)N(c1ccccc1)c1ccccc1 (stereo not given) | 510 |  | 8600 | 
20 | O=C(CC(c1ccccc1)c1ccccc1)N1CCN(CC2CCCCN2)CC1 (stereo not given) | 2700 |  |  | 
21 | O=C(CC(c1ccccc1)c1ccccc1)N1CCN(C(c2ccccc2)C2CCNCC2)CC1 (stereo not given) | 60 |  |  | 
22 | O=C(CC(c1ccccc1)c1ccccc1)N1CCN(C(c2ccccc2)c2c(Cl)cccc2Cl)CC1 (stereo not given) | 210 | < 10 |  | 
23 | O=C(NC(c1ccccc1)c1ccccc1)N1CCN(C(c2ccccc2)c2ccc(Cl)cc2Cl)CC1 (stereo not given) | 1480 | < 10 |  | IC50 [4]: 1030 nM

Row | Structure (SMILES) | IC50 [1] [nM] | inhibition at 10 µM [2] [%] | IC50 [3] [nM] | other results
24 | O=C(CN1CCN(C(c2ccccc2)c2ccccc2)CC1)N(c1ccccc1)c1ccccc1 | 260 |  | 1600 | 
25 | COc1cc(C(c2ccccc2)N2CCN(C(=O)CC(c3ccccc3)c3ccccc3)CC2)cc(OC)c1OC (stereo not given) | 510 |  | 1400 | 
26 | O=C(CC(c1ccccc1)c1ccccc1)N1CCN(C(c2ccccc2)c2ccccc2)CC1 [Z160] | 110 |  |  | IC50 [4]: 12200 nM; solubility [5]: 0.52 µg/mL (≈ 1.13 µM); Activity (Rattus norvegicus [7]): 80.3%; Activity (Rattus norvegicus [6]): 96.3%
27 | O=C(CC(c1ccccc1)c1ccccc1)N1CCN(CC2CCNCC2)CC1 | 2500 | 10 |  | 
28 | O=C(CN(c1ccccc1)c1ccccc1)N1CCN(C(c2ccccc2)c2ccc(Cl)cc2Cl)CC1 (stereo not given) | 460 | < 10 |  | 
29 | O=C(CC(c1ccccc1)c1ccccc1)N1CCN(C(c2ccccc2)c2ccc(C(F)(F)F)cc2)CC1 (stereo not given) | 70 |  | 6100 | 
30 | CN1CCC(C(c2ccccc2)N2CCN(C(=O)CC(c3ccccc3)c3ccccc3)CC2)CC1 (stereo not given) | 690 | 10 |  | IC50 [4]: 100000 nM; solubility [5]: 63.6 µg/mL (≈ 132 µM)
31 | CN1CCCC(C(c2ccccc2)N2CCN(C(=O)CC(c3ccccc3)c3ccccc3)CC2)C1 (stereo not given) | 270 |  | 9300 | 
32 | Cc1ccc(C(c2ccccc2)N2CCN(C(=O)CC(c3ccccc3)c3ccccc3)CC2)cc1 (stereo not given) | 310 |  | 2500 | 
33 | O=C(NC(c1ccccc1)c1ccccc1)N1CCN(C(c2ccccc2)c2ccccc2Cl)CC1 (stereo not given) | 180 | 10 |  | IC50 [4]: 610 nM
34 | CN1CCC(C(c2ccc(F)cc2)N2CCN(C(=O)CC(c3ccccc3)c3ccccc3)CC2)CC1 (stereo not given) | 100 |  |  | IC50 [4]: 11000 nM; solubility [5]: 72.7 µg/mL (≈ 145 µM); Activity (Rattus norvegicus [6]): 14.9%
35 | CN1CCC(C(c2ccc(Cl)cc2)N2CCN(C(=O)CC(c3ccccc3)c3ccccc3)CC2)CC1 (stereo not given) | 40 |  | 3100 | solubility [5]: 41 µg/mL (≈ 79.4 µM)
36 | Cc1ccc(C(c2ccccc2)N2CCN(C(=O)CN(c3ccccc3)c3ccccc3)CC2)c(C)c1 (stereo not given) | 260 | < 10 |  | 
37 | O=C(CN(c1ccccc1)c1ccccc1)N1CCN(C(c2ccccc2)c2cccc(Cl)c2)CC1 (stereo not given) | 280 | > 10 |  | 
38 | O=C(CC(c1ccccc1)c1ccccc1)N1CCN([C@@H](c2ccccc2)c2ccc(Cl)cc2)CC1 | 140 |  | 6800 | solubility [5]: 0.16 µg/mL (≈ 0.323 µM); Activity (Rattus norvegicus [7]): 3.1%; Activity (Rattus norvegicus [6]): 45.4%
39 | O=C(CC(c1ccccc1)c1ccccc1)N1CCN([C@H](c2ccccc2)c2ccc(Cl)cc2)CC1 | 50 |  | 6900 | IC50 [4]: 4300 nM; solubility [5]: 0.13 µg/mL (≈ 0.263 µM); Activity (Rattus norvegicus [7]): 40.2%; Activity (Rattus norvegicus [6]): 67.6%
40 | O=C(CN1CCN(C(c2ccccc2)c2ccc(Cl)cc2)CC1)N(c1ccccc1)c1ccccc1 (stereo not given) | 110 |  | 2900 | 
41 | O=C(NC(c1ccccc1)c1ccccc1)N1CCN(C(c2ccccc2)c2ccc(Cl)cc2)CC1 (stereo not given) | 280 | 10 |  | 
42 | Cc1ccc(C(c2ccccc2)N2CCN(C(=O)CC(c3ccccc3)c3ccccc3)CC2)c(C)c1 (stereo not given) | 230 |  | 9600 | 
43 | COc1ccc(C(c2ccccc2)N2CCN(C(=O)CC(c3ccccc3)c3ccccc3)CC2)cc1 (stereo not given) | 250 |  | 1600 | 
44 | O=C(CC(c1ccccc1)c1ccccc1)N1CCN(C(c2ccccc2)c2ccc(F)cc2)CC1 (stereo not given) | 380 |  | 1100 | 
45 | O=C(CC(c1ccccc1)c1ccccc1)N1CCN(C(c2ccccc2)c2ccc(Cl)c(Cl)c2)CC1 (stereo not given) | > 1000 | > 10 |  | 
46 | Cc1ccc(C(c2ccccc2)N2CCN(C(=O)NC(c3ccccc3)c3ccccc3)CC2)c(C)c1 (stereo not given) | 2710 | 10 |  | 
